Rows were chosen to be rich in hits. Some 3.5% of all compounds tested hit in one or more screens of this group.
RGS4 block: inhibitors of human RGS4. P49798. HEK293 M3R/RGS4 inducible, Fluo-4 calcium flux; stronger effect = higher value; triggered by carbachol at its EC20. B-score at 10 µM. 0.45% of 310,000 active. AID 463165;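 active = B-score, a plate-corrected calcium signal, over three deviations above library mean, with baseline fluorescence within five deviations of library mean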;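 note: RGS4 expression induced by doxycycline in cells with stable M3 receptor; B-score is computed from the integrated fluorescence ratio over baseline after carbachol; higher B-score means a larger calcium signal and so more RGS4 inhibition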
Target sequence (P49798 whole entry, looked up): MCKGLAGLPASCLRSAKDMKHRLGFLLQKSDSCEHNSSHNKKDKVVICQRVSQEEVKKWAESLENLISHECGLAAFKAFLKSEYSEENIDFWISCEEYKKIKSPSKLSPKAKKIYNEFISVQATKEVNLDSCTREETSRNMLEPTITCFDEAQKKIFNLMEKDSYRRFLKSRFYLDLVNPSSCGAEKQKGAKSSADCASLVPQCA
MrgX1 allo act: allosterically activates human MrgX1 receptor signaling; MrgX1-HEK293, Fluo-4 calcium flux, FDSS; stronger effect = higher value; B-score at 10 µM; 0.63% of 310,000 active;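 active = plate-corrected calcium response at least 3 library SD above typical, normal starting fluorescence, not activating the receptor alone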;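 note: compound read alongside a low EC10 to EC30 dose of BAM8-22 agonist; peak minus trough fluorescence over baseline measured at the second addition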
MrgX1 agonist: human MrgX1 receptor agonism, primary screen. AID 588627. B-score at 10 µM. MrgX1-HEK293 cells, Fluo-4 calcium fluorescence, agonist mode; stronger effect = higher value. Q96LB2. 0.44% of 310,000 active;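 active = calcium response B-score plate-corrected fluorescence ratio at least 3 library SD, with starting fluorescence B-score inside 5 SD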
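times = overnight plating, then 30 min 37 °C plus 30 min room-temperature dye loading | assay system = stable human MrgX1 HEK293 cell line | input = fifteen thousand cells per well | signal = kinetic calcium dye fluorescence, Fluo-4 NW | dosing = compound delivered in addition one of three | read-out = B-scored fluorescence response ratio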
MrgX1 antagonist: human MrgX1 receptor antagonism, primary screen; B-score at 10 µM; MRGX1-HEK293 calcium flux, Fluo-4, BAM8-22 antagonism; stronger effect = lower value; AID 588676; Q96LB2; 1.3% of 310,000 active;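 active = calcium-response B-score plate-corrected more than 3 library SD below zero, starting fluorescence within 5 deviations, no agonist response on first addition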;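 note: peak minus trough fluorescence over baseline after final BAM8-22 challenge near maximal dose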
RGS4 act: potentiators or activators of RGS4. HEK293 M3R/inducible RGS4, carbachol calcium flux Fluo4; stronger effect = lower value. B-score at 10 µM. 0.92% of 310,000 active;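 active = B-score of the integrated calcium signal more than 4 SD below the library mean, with starting fluorescence not abnormally high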;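 note: negative B-score means reduced calcium response which marks RGS4 activation or potentiation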
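Reagent: ECmax carbachol challenge; Test system: M3R-expressing HEK293 line, RGS4 induced by doxycycline; Schedule: overnight RGS4 induction, 30 min dye load 37 °C, 20 min compound RT; Detection: calcium dye Fluo4 fluorescence; Read-out: Agonist-evoked peak-minus-minimum fluorescence over baseline, integrated ratio, B score.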
* marks the source's active call; other numbers are inactive results; i = inactive; . = no result shown.

SMILES	RGS4 block	MrgX1 allo act	MrgX1 agonist	MrgX1 antagonist	RGS4 act
COc1ccccc1CNC(=O)C1CCCN(S(=O)(=O)c2cccc3nonc23)C1 (stereo unspecified)	i	i	i	i	i
O=C(/C=C/c1ccccc1)Nc1cccnc1	i	i	i	i	i
Nc1nc(-c2ccccc2)c(-c2ccc([N+](=O)[O-])cc2)s1	i	i	i	-5.1*	i
CCCOc1ccc(C(=O)ON=C2CCN(C)CC2)cc1	i	i	i	i	i
Cc1c(C(=O)OCC(C)(C)CN(C)C)oc2ccccc12	i	i	i	i	i
COc1ccccc1NS(=O)(=O)c1cc(NC(=O)Nc2cccc(C)c2)ccc1N1CCCCC1	i	i	i	i	i
COC(=O)c1nc2cc3c(cc2c(C)c1C(=O)OC)OCO3	i	i	i	i	i
COC(=O)[C@@]1(Cc2ccc(OC)cc2)[C@H]2c3cc(C(=O)N4CCCC4)n(Cc4c(CO)[nH]cc(C)c4=O)c3C[C@H]2CN1C(=O)c1ccccc1	i	i	i	-5.6*	i
CNC(=O)CSc1nnc(-c2ccncc2)n1Cc1ccccc1	i	i	i	i	i
Cc1ccc(S(=O)(=O)N2[C@@H](c3ccccc3)C(C(=O)O)=CC[C@H]2c2ccc3c(c2)OCO3)cc1	.	10*	i	i	.
Cc1ccc(N2C(=O)N(CC(=O)Nc3ccc(F)c(F)c3)C(=O)C2C)cc1 (stereo unspecified)	i	i	i	i	i
O=C1C(Cl)=C(N2CCCCCC2)C(=O)N1c1ccccc1	i	i	i	i	-7.4*
O=C(CC1CCCCC1)NC1CCCC1	i	i	i	i	i
CCC(Sc1nc2ccncc2[nH]1)C(=O)Nc1ccc(C)c(Cl)c1 (stereo unspecified)	i	i	i	i	i
CNC(=O)c1ccc(-c2sc3nc(N4CCOCC4)c4c(c3c2N)CCCC4)o1	i	12*	i	i	i
C#CCn1c(=NC(=O)c2sc3ccccc3c2Cl)sc2cc(S(N)(=O)=O)ccc21	i	i	i	i	i
COc1ccc(-c2csc3ncnc(N4CCN(S(=O)(=O)c5ccc(C(C)=O)cc5)CC4)c23)cc1	i	i	i	i	-7*
COc1ccc(N=C2S/C(=C\c3ccc(Cl)c([N+](=O)[O-])c3)C(=O)N2CCN(C)C)cc1	13*	i	i	i	i
Cc1ccc(CSC2=NCCN2C(=O)c2ccc(S(=O)(=O)N(C)C)cc2)cc1	i	i	i	i	i
CC(=O)c1ccccc1Oc1cc(NN2CCCCC2)c([N+](=O)[O-])cc1[N+](=O)[O-]	i	i	i	i	-8.3*
COc1ccc(C(=O)Nc2c(N)nc(SCC(=O)Nc3ccc(NC(C)=O)cc3)[nH]c2=O)cc1	i	i	i	-4.9*	i
CCC/C=N/NC(=O)c1ccccc1O	i	i	i	i	i
CCN(CC)S(=O)(=O)c1ccc(Nc2nc3ccccc3n3nnnc23)cc1	i	14*	i	-6.8*	i
COc1ccc(NC(=O)c2cc(S(=O)(=O)N3CCOCC3)ccc2N2CCOCC2)cc1	i	i	i	i	i
Cc1nn(-c2ccccc2)c(Cl)c1/C=C1\SC(=S)NC1=O	i	i	i	-4.9*	i
SMILES	RGS4 block	MrgX1 allo act	MrgX1 agonist	MrgX1 antagonist	RGS4 act
COc1ccc(Oc2cc(NN3CCCCC3)c([N+](=O)[O-])cc2[N+](=O)[O-])cc1OC	i	i	i	i	-8.2*
CN1CCN(C2Cc3cc(F)ccc3Sc3ccc(Cl)cc32)CC1 (stereo unspecified)	i	i	i	i	-8.3*
CCOC(=O)C1CCN(C(=O)C2CCN(c3nc4ccc(OC)cc4s3)CC2)CC1	i	i	i	-5.5*	i
Cc1ccccc1Cn1cc(NC(=O)c2nc3ncccn3n2)cn1	i	i	i	i	i
CCCC1=C([O-])C2N=CC=CC2=[N+](c2ccccn2)C1=O (stereo unspecified)	i	i	i	i	i
Cn1c(-c2ccccc2F)cc2onc(-c3ccccc3)c2c1=O	.	i	i	i	.
CCCN(CC#CC(O)(c1ccccc1)c1cccnc1)CCC (stereo unspecified)	i	i	i	i	i
CCN(CC)c1ccc(C=C2C(=O)OC3(CCCCC3)OC2=O)cc1	i	i	33*	i	i
